# Rows were chosen to be rich in hits. Some 3% of all compounds tested hit in one or more screens of this group.
# 5HT1E antag – antagonists of human 5-HT1E serotonin receptor. P28566. CHO 5-HT1E Ga15 NFAT-bla reporter, FRET, antagonist. inhibition, % at 6 µM. 65,000 tested, 0.99% active;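 active = inhibition above a set limit, the mean inhibition across every tested compound plus 3 SD, cut at about 29% in these data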;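 note: signal is the 460 over 535 nm emission ratio of beta-lactamase substrate; 0% = agonist plus DMSO wells and 100% = wells without agonist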
# S1P3 agonist – S1P3 (human) receptor agonism; S1P3 NFAT-BLA reporter cells, FRET ratio; relative to 1 µM S1P, basal subtracted; activation, % at 4.5 µM; 60,000 tested, 0.1% active; Q99500;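 active = activation above the screen-wide mean plus 3 SD, cut at about 4.5% in these data, passing the limit was not always enough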
#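 material = human S1P3 NFAT-BLA reporter CHO cells | schedule = 4 h compound at 37 °C, 2 h substrate at RT | measured by = fluorescent BLA substrate, ex 405 nm, em 460/535 nm ratio | controls = 1 µM S1P reference | replication = primary once, confirmation triplicate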
# S1P1 ag pot – agonists and agonism potentiators of human S1P1 receptor. 56,000 tested, 0.57% active. P21453. S1P1 CRE-bla cells, forskolin, beta-lactamase FRET, potentiator mode; S1P1 agonist co-added at EC20, 2 nM; 100% = saturating reference agonist, 0% = basal. activation, % at 9.5 µM;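 active = activation above a cutoff set at the mean activation of all tested compounds plus 3 SD, cut at about 54% in these data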;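 note: forskolin at 4 µM as EC80 and the EC20 agonist is SEW2871; 100% = SEW2871 at its EC100 plus forskolin at EC80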
# Target sequence (P21453 whole entry, looked up): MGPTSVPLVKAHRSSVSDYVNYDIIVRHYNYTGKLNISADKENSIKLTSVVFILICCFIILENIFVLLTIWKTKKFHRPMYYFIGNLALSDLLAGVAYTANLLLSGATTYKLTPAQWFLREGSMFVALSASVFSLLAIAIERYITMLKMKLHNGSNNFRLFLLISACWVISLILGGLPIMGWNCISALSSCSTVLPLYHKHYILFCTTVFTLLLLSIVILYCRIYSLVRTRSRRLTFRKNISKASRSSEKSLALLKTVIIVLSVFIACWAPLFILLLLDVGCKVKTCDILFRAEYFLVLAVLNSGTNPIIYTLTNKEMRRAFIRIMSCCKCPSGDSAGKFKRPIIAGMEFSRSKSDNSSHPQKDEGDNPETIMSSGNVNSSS
# 5-HT1A blocker – antagonists of human 5-HT1a serotonin receptor; P08908; CHO 5-HT1a Ga15 NFAT-bla reporter, antagonist mode; inhibition, % at 10 µM; 62,000 tested, 0.68% active; AID 612;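 active = inhibition above the mean of all tested compounds plus 3 SD, cut at about 43% in these data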;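 note: receptor stimulated by 5-CT agonist at 100 nM near EC80; beta-lactamase reporter measured by ratiometric fluorescence of a cleavable substrate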
# 5HT1E ag – agonists of human 5-HT1E serotonin receptor | CHO 5-HT1E Ga15 NFAT-bla reporter, FRET; 0% DMSO wells, 100% control agonist wells | activation, % at 6 µM | 65,000 tested, 0.69% active;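 active = activation above a set limit, the screen-wide mean activation plus 3 SD, cut at about 8.5% in these data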;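 note: 100% = positive control agonist at 1 µM giving full maximal response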
# 5HT1a ag – activates the human 5-HT1a serotonin receptor; P08908; CHO 5-HT1a Ga15 NFAT-bla reporter, FRET ratio; 0% basal, 100% maximal reference agonist; activation, % at 10 µM; 65,000 tested, 0.56% active; AID 567;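 active = activation above the screen-wide mean activation plus 3 SD, cut at about 19% in these data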;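 note: 0% = DMSO wells and 100% = 5-CT at EC100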
# * hit, by the source's call; / = no result given.
SMILES,5HT1E antag,S1P3 agonist,S1P1 ag pot,5-HT1A blocker,5HT1E ag,5HT1a ag
COCCN(C(=O)Cc1cccs1)c1nnc(-c2cccnc2)s1,3,0,24,-13,-1,-2
CCC(C)c1ccc2oc(-c3ccc(NC(=O)Cn4cnc5c(=O)n(C)c(=O)n(C)c54)cc3)nc2c1 (configuration not stated),-5,0,111*,9,2,8
CCOC(=O)C(NC=O)(NC(C)(C)C)C(=O)OCC,1,-13,-5,/,0,-1
CCC(O)CNc1nc(-n2nc(C)cc2C)nc2sc3c(c12)CCCC3 (configuration not stated),2,1,-50,0,-1,2
Cc1nnc(Sc2nc(Sc3nnc(C)s3)nc(N3CCN(C)CC3)n2)s1,68*,-2,-72,78*,-1,4
c1ccc(Cn2nnnc2C(c2cccs2)N2CCc3ccccc3C2)cc1 (configuration not stated),13,-1,40,52*,-1,0
Cc1cccc(-n2c(SCC(=O)Nc3nonc3C)nnc2-c2ccoc2C)c1,-1,-1,11,14,0,34*
Fc1ccccc1COc1ccc(/C=N/n2cnnc2)cc1,8,-1,88*,-16,-1,-4
Cc1cc(S(=O)(=O)N2CCN(c3ncccn3)CC2)ccc1-n1cnnn1,-4,/,/,-2,1,0
c1ccc(-c2ccc(-c3nc(-c4ccncc4)no3)cc2)cc1,-4,-1,85*,-24,0,0
COc1cccc(C2C(C(N)=O)=C(C)Nc3nc(-c4ccccc4Cl)nn32)c1 (configuration not stated),-9,-1,-20,-4,0,-4
COc1cccc(OCc2nc3c4cnn(-c5ccccc5)c4ncn3n2)c1,2,-1,6,0,0,24*
COc1ccccc1/C=C/CN1CCOCC1,-4,-1,/,-9,1,-1
CC(C)(C)NS(=O)(=O)c1ccc(CCC(=O)N2CCCCC2)cc1,-8,/,/,-8,0,1
CCC(c1nnnn1Cc1ccc2c(c1)OCO2)N1CCN(c2ccc(F)cc2)CC1 (configuration not stated),8,-2,-7,44*,-1,-2
COc1ccc(OC)c(S(=O)(=O)N2CCC(C(=O)Nc3cccc(C(F)(F)F)c3)CC2)c1,-10,-1,14,-17,2,4
COc1ccc2c(c1)OCC1=C2CCC2(C)C(=O)CC=C12 (configuration not stated),-3,-1,/,3,0,-1
COCCN1Cc2cccc(C(=O)NCc3ccc4c(c3)OCO4)c2C1=O,15,-1,12,1,0,238*
O=C(CSc1nnc(COc2ccc3c(c2)CCCC3)o1)Nc1ccc(F)cc1,4,-1,-8,0,9.3*,-1
CC(=O)N1CCc2ccc(C(=O)CN3CCN(c4cccc(C)c4C)CC3)cc21,0,2,2,-1,46*,10
CC(O)C(=O)NCCOCCOCCNC(=O)C(C)O (configuration not stated),10,0,2,3,-1,-3
Clc1ccc(CSc2nnc(-c3ccncc3)o2)cc1,5,3,97*,5,0,1
COCCCNC(=O)c1c(N)n(/N=C/c2cccnc2)c2nc3ccccc3nc12,-1,-2,-16,/,0,7
CC(C)COC(=O)NCCCOC(=O)Nc1ccccc1,-3,-1,0,18,0,224*
O=C(CCNS(=O)(=O)c1cccc2nonc12)NCc1cccs1,-2,/,/,4,1,-1
SMILES,5HT1E antag,S1P3 agonist,S1P1 ag pot,5-HT1A blocker,5HT1E ag,5HT1a ag
COc1ccc(CCC(=O)NCCc2cn3c(C)csc3n2)cc1,-15,0,-5,6,0,-1
CCOC(=O)c1[nH]c(C)c(C(=O)Nc2cc(OC)ccc2OC)c1C,49*,0,5,20,-1,-3
CCCN1CCC(N2CCN(c3ccccc3OC)CC2)CC1,1,-1,16,63*,0,0
COc1cccc(C(=O)Nc2ccc(C)cc2)c1,-1,/,/,4,1,164*
COc1cccc(OCCN2CCN(c3ncnc4c3cnn4-c3ccccc3)CC2)c1,-10,-4,-1,/,0,6
COc1cccc(N2CCN(c3ncnc4c3[nH]c3ccc(F)cc34)CC2C)c1 (configuration not stated),104*,-8,115*,/,-2,-2
OC1CCN(c2c3c(nc4cc(-c5cccc(F)c5)nn24)CCCC3)CC1,31*,/,/,2,0,1
COCCCNC(=O)CCn1c(=O)c2ccccc2n(CC(=O)Nc2c(C)cccc2C)c1=O,-12,0,-5,4,0,-4
CC(C)n1c(=N)c(C(=O)NCCc2ccccc2)cc2c(=O)n3ccccc3nc21,-13,6.3*,-245,-69,13*,52*
CCCn1c(SCc2nc(-c3cccs3)no2)nnc1-c1ccncc1,0,0,/,-3,0,-4
CC1CN(c2nnnn2-c2ccccc2)CC(C)O1 (configuration not stated),-7,-1,-20,-6,54*,-1
COc1ccccc1N=c1oc2cc(O)ccc2cc1C(=O)NCC1CCCO1 (configuration not stated),-30,3,-70,-66,15*,54*
COc1ccc(-n2c(=O)cc(N3CC(C)OC(C)C3)[nH]c2=O)cc1 (configuration not stated),-3,-1,-13,-9,-1,0
CCCCC(=O)Nc1ccc(NC(=O)C2CC2)nc1,6,0,0,7,6,-2
CC(c1nnnn1C1CCCCC1)N(Cc1ccccc1)Cc1cccnc1 (configuration not stated),-8,-1,17,25,-1,2
Cc1ccc2c(c1)NC(=O)C(CC(=O)NCCCN1CCN(c3cc(C)ccc3C)CC1)O2 (configuration not stated),-7,-1,10,47*,1,-2
COc1ccc(Cn2nnnc2C(c2cccs2)N2CCN(c3ccccc3)CC2)cc1 (configuration not stated),7,-2,18,44*,0,-1
COc1ccccc1-n1nnnc1SCc1cc2c(cc1Br)OCO2,29*,-1,59,27,0,-2
CCOc1ccccc1N1CCN(C(=O)c2ccncc2)CC1,2,-1,6,-1,2,0
O=C(CSc1nnc(Cc2cccs2)n1Cc1ccco1)Nc1cc(Cl)cc(Cl)c1,-6,0,7,46*,1,3
CCCCN(C)CCNC(=O)Cn1c(=O)sc2ccccc21,-6,-1,-9,4,2,1

# Screening results deposited in PubChem BioAssay by The Scripps Research Institute Molecular Screening Center.
